# Data: ChEMBL document CHEMBL1128519, “Semisynthetic chemical modification of the antifungal lipopeptide echinocandin B (ECB): structure-activity studies of the lipophilic and geometric parameters of polyarylated acyl analogs of ECB” (J Med Chem, 1995)
# Numbered stars: 1 amine (or outer) side, 2 acyl side, 3 side chain; on linkers, the order of the positions; unused ones are H or OH. Bridge positions count the residues as written; N and C are the ends. Square brackets hold non-standard residues; d marks the D form. Peptide text beside a SMILES is read from it. * marks the point of attachment. Orn(4R-OH,5R-OH) = O=C([C@H](C[C@@H](O)[C@@H](O)N[*:3])N[*:1])[*:2]; hTyr(3S-OH,4S-OH) = N[C@H](C(=O)O)[C@H](O)[C@@H](O)c1ccc(O)cc1; Pro(3S-OH,4S-Me) = C[C@H]1CN[C@H](C(=O)O)[C@H]1O; X25 = CCCCCCCCCCCCC(Oc1ccc(-c2ccccc2)cc1)C(=O)*; X18 = O=C(c1ccc(C#Cc2ccc(-c3ccccc3)cc2)cc1)*; X11 = CCC(CC)COc1ccc(-c2ccc(C(=O)*)cc2)cc1; X13 = O=C(CCCCCCCCCCOc1ccc(-c2ccccc2)cc1)*; X22 = O=C(c1ccc(-c2ccc(OCC3CCCC3)cc2)cc1)*; X24 = CCCCC(Oc1ccc(-c2ccccc2)cc1)C(=O)*; X10 = CCCCc1ccc(COc2ccc(C(=O)*)cc2)cc1; X21 = CCCCOc1ccc(-c2ccc(C(=O)*)cc2)cc1; X26 = CCCCOc1ccc(Cc2ccc(C(=O)*)cc2)cc1; X28 = CCCCOc1ccc(Oc2ccc(C(=O)*)cc2)cc1; X23 = O=C(CCCCCOc1ccc(-c2ccccc2)cc1)*; X27 = CCCCCCCCCCOc1cc2ccccc2cc1C(=O)*; X12 = CCCCCCCCCCOCCOc1ccc(C(=O)*)cc1; X15 = CCCCCCOc1ccc2cc(C(=O)*)ccc2c1; X19 = CCCCCCCCOCCOc1ccc(C(=O)*)cc1; X30 = CCCCCCOc1cc2ccccc2cc1C(=O)*; Hyp = O=C(O)[C@@H]1C[C@@H](O)CN1; X29 = CCCCCOCCOc1ccc(C(=O)*)cc1
# Key:
# [1] = biological target: Beta-1,3-glucan synthase (Candida albicans) (UniProt O13428); assay: In vitro inhibition of glucan synthase obtained from Candida albicans at a concentration of 10 ug/mL.
# Beta-1,3-glucan synthase (Candida albicans), sequence (O13428 as listed by the source): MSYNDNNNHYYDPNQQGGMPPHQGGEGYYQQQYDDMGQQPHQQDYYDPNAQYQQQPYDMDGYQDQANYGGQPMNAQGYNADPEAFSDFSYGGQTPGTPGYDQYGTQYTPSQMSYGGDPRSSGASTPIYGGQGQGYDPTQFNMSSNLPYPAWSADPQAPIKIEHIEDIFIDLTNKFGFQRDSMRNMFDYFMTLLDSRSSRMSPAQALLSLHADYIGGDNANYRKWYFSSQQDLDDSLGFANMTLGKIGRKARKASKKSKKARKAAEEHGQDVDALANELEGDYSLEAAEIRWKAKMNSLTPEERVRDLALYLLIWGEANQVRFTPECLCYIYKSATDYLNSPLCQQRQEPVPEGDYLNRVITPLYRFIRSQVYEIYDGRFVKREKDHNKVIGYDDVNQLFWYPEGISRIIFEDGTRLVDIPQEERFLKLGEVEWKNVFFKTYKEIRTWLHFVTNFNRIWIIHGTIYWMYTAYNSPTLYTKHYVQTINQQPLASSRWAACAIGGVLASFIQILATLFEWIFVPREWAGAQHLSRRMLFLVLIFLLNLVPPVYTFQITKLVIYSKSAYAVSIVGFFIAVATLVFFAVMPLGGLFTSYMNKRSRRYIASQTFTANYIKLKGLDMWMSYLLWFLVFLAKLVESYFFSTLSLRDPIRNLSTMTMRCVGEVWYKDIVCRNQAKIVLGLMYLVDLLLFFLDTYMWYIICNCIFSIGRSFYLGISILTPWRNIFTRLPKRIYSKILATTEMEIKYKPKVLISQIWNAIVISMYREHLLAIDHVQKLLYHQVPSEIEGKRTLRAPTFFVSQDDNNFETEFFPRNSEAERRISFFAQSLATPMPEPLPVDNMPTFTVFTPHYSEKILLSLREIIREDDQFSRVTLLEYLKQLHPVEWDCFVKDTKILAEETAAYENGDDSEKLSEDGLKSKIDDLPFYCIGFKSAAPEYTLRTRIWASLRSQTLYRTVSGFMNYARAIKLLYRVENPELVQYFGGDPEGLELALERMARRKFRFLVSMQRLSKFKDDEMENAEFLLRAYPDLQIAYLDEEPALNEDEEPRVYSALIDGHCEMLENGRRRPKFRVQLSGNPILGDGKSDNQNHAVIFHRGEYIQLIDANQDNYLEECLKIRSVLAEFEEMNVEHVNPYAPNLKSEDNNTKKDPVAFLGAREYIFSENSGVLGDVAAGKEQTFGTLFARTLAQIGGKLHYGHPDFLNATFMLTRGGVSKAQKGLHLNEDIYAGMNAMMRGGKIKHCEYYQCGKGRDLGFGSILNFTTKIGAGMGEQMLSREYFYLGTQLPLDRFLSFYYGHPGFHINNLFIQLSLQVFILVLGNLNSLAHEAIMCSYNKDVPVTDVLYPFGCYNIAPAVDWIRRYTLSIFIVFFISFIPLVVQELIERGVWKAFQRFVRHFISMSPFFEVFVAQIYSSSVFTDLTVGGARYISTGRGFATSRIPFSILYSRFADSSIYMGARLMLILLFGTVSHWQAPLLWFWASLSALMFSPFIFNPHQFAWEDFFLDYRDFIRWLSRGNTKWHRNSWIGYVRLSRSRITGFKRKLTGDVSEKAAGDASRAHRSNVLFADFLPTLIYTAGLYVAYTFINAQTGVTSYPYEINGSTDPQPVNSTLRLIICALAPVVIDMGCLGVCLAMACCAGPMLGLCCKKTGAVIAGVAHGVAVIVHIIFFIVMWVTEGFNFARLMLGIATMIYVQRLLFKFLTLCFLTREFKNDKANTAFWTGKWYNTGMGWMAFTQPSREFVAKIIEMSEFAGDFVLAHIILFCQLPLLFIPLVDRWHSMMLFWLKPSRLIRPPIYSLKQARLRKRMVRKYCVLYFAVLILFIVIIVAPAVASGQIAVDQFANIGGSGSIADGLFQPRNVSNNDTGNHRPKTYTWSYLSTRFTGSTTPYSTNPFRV
# Procedure, shortened: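 Purified, solubilized β-(1,3)-D-glucan synthase prepared from C. albicans. Percent inhibition measured at 10 µg/mL compound, single determination.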
# Candida albicans [2] = assay: Antifungal activity against Candida albicans; type: functional
# Procedure, shortened: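 Broth microdilution, C. albicans A26 (ATCC 62342) grown on Sabouraud dextrose agar at 35 °C; inoculum 1 × 10^5 conidia/mL in antibiotic 3 broth. Compounds dissolved at 1.0 mg/mL in methanol, 2-fold serial dilutions from 80 µg/mL, duplicate. Read after 48 h at 35 °C. MIC = lowest concentration completely inhibiting visible growth.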
# Candida albicans [3] = assay: In vivo antifungal activity administered intraperitoneally against Candida albicans infections in mice.; type: functional; conditions: ip
# Procedure, shortened: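 Male ICR mice (18-20 g), X-irradiated with 400 r 24 h before iv tail-vein infection with 2 × 10^6 C. albicans A26 cells in saline. Compounds suspended in β-cyclodextrin, given parenterally at 0, 4, 24 and 48 h post-infection. 10 mice per dose, top dose 10 mg/kg with 2-fold dilutions down to 0.039 mg/kg. 7-day survival; ED50 by Reed-Muench.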
Structure (SMILES),inhibition [1] [%],MIC (Candida albicans [2]) [µg/mL],ED50 (Candida albicans [3]) [mg/kg]
"CCCCOc1ccc(Oc2ccc(C(=O)N[C@H]3C[C@@H](O)[C@@H](O)NC(=O)[C@@H]4[C@@H](O)[C@@H](C)CN4C(=O)[C@H]([C@@H](C)O)NC(=O)[C@H]([C@H](O)[C@@H](O)c4ccc(O)cc4)NC(=O)[C@@H]4C[C@@H](O)CN4C(=O)[C@H]([C@@H](C)O)NC3=O)cc2)cc1 (X28-[Orn(4R-OH,5R-OH)]T[Hyp][hTyr(3S-OH,4S-OH)]T[Pro(3S-OH,4S-Me)]; lactam 1-C)",66.7,> 20,
"CCC(CC)COc1ccc(-c2ccc(C(=O)N[C@H]3C[C@@H](O)[C@@H](O)NC(=O)[C@@H]4[C@@H](O)[C@@H](C)CN4C(=O)[C@H]([C@@H](C)O)NC(=O)[C@H]([C@H](O)[C@@H](O)c4ccc(O)cc4)NC(=O)[C@@H]4C[C@@H](O)CN4C(=O)[C@H]([C@@H](C)O)NC3=O)cc2)cc1 (X11-[Orn(4R-OH,5R-OH)]T[Hyp][hTyr(3S-OH,4S-OH)]T[Pro(3S-OH,4S-Me)]; lactam 1-C)",,0.039,4.6
"C[C@@H](O)[C@@H]1NC(=O)[C@H]([C@H](O)[C@@H](O)c2ccc(O)cc2)NC(=O)[C@@H]2C[C@@H](O)CN2C(=O)[C@H]([C@@H](C)O)NC(=O)[C@@H](NC(=O)c2ccc(-c3ccc(OCC4CCCC4)cc3)cc2)C[C@@H](O)[C@@H](O)NC(=O)[C@@H]2[C@@H](O)[C@@H](C)CN2C1=O (X22-[Orn(4R-OH,5R-OH)]T[Hyp][hTyr(3S-OH,4S-OH)]T[Pro(3S-OH,4S-Me)]; lactam 1-C)",,0.039,1.2
"C[C@@H](O)[C@@H]1NC(=O)[C@H]([C@H](O)[C@@H](O)c2ccc(O)cc2)NC(=O)[C@@H]2C[C@@H](O)CN2C(=O)[C@H]([C@@H](C)O)NC(=O)[C@@H](NC(=O)c2ccc(C#Cc3ccc(-c4ccccc4)cc3)cc2)C[C@@H](O)[C@@H](O)NC(=O)[C@@H]2[C@@H](O)[C@@H](C)CN2C1=O (X18-[Orn(4R-OH,5R-OH)]T[Hyp][hTyr(3S-OH,4S-OH)]T[Pro(3S-OH,4S-Me)]; lactam 1-C)",78.2,0.078,1.7
"CCCCOc1ccc(Cc2ccc(C(=O)N[C@H]3C[C@@H](O)[C@@H](O)NC(=O)[C@@H]4[C@@H](O)[C@@H](C)CN4C(=O)[C@H]([C@@H](C)O)NC(=O)[C@H]([C@H](O)[C@@H](O)c4ccc(O)cc4)NC(=O)[C@@H]4C[C@@H](O)CN4C(=O)[C@H]([C@@H](C)O)NC3=O)cc2)cc1 (X26-[Orn(4R-OH,5R-OH)]T[Hyp][hTyr(3S-OH,4S-OH)]T[Pro(3S-OH,4S-Me)]; lactam 1-C)",43.4,> 20,
"CCCCc1ccc(COc2ccc(C(=O)N[C@H]3C[C@@H](O)[C@@H](O)NC(=O)[C@@H]4[C@@H](O)[C@@H](C)CN4C(=O)[C@H]([C@@H](C)O)NC(=O)[C@H]([C@H](O)[C@@H](O)c4ccc(O)cc4)NC(=O)[C@@H]4C[C@@H](O)CN4C(=O)[C@H]([C@@H](C)O)NC3=O)cc2)cc1 (X10-[Orn(4R-OH,5R-OH)]T[Hyp][hTyr(3S-OH,4S-OH)]T[Pro(3S-OH,4S-Me)]; lactam 1-C)",68.9,0.156,6.7
"CCCCCCCCOCCOc1ccc(C(=O)N[C@H]2C[C@@H](O)[C@@H](O)NC(=O)[C@@H]3[C@@H](O)[C@@H](C)CN3C(=O)[C@H]([C@@H](C)O)NC(=O)[C@H]([C@H](O)[C@@H](O)c3ccc(O)cc3)NC(=O)[C@@H]3C[C@@H](O)CN3C(=O)[C@H]([C@@H](C)O)NC2=O)cc1 (X19-[Orn(4R-OH,5R-OH)]T[Hyp][hTyr(3S-OH,4S-OH)]T[Pro(3S-OH,4S-Me)]; lactam 1-C)",54.8,2.5,4.4
"CCCCC(Oc1ccc(-c2ccccc2)cc1)C(=O)N[C@H]1C[C@@H](O)[C@@H](O)NC(=O)[C@@H]2[C@@H](O)[C@@H](C)CN2C(=O)[C@H]([C@@H](C)O)NC(=O)[C@H]([C@H](O)[C@@H](O)c2ccc(O)cc2)NC(=O)[C@@H]2C[C@@H](O)CN2C(=O)[C@H]([C@@H](C)O)NC1=O (stereo partly drawn) (X24-[Orn(4R-OH,5R-OH)]T[Hyp][hTyr(3S-OH,4S-OH)]T[Pro(3S-OH,4S-Me)]; lactam 1-C)",55.1,80,
"C[C@@H](O)[C@@H]1NC(=O)[C@H]([C@H](O)[C@@H](O)c2ccc(O)cc2)NC(=O)[C@@H]2C[C@@H](O)CN2C(=O)[C@H]([C@@H](C)O)NC(=O)[C@@H](NC(=O)CCCCCOc2ccc(-c3ccccc3)cc2)C[C@@H](O)[C@@H](O)NC(=O)[C@@H]2[C@@H](O)[C@@H](C)CN2C1=O (X23-[Orn(4R-OH,5R-OH)]T[Hyp][hTyr(3S-OH,4S-OH)]T[Pro(3S-OH,4S-Me)]; lactam 1-C)",69.1,1.25,
"CCCCCCOc1ccc2cc(C(=O)N[C@H]3C[C@@H](O)[C@@H](O)NC(=O)[C@@H]4[C@@H](O)[C@@H](C)CN4C(=O)[C@H]([C@@H](C)O)NC(=O)[C@H]([C@H](O)[C@@H](O)c4ccc(O)cc4)NC(=O)[C@@H]4C[C@@H](O)CN4C(=O)[C@H]([C@@H](C)O)NC3=O)ccc2c1 (X15-[Orn(4R-OH,5R-OH)]T[Hyp][hTyr(3S-OH,4S-OH)]T[Pro(3S-OH,4S-Me)]; lactam 1-C)",77.7,0.039,2.8
"CCCCCOCCOc1ccc(C(=O)N[C@H]2C[C@@H](O)[C@@H](O)NC(=O)[C@@H]3[C@@H](O)[C@@H](C)CN3C(=O)[C@H]([C@@H](C)O)NC(=O)[C@H]([C@H](O)[C@@H](O)c3ccc(O)cc3)NC(=O)[C@@H]3C[C@@H](O)CN3C(=O)[C@H]([C@@H](C)O)NC2=O)cc1 (X29-[Orn(4R-OH,5R-OH)]T[Hyp][hTyr(3S-OH,4S-OH)]T[Pro(3S-OH,4S-Me)]; lactam 1-C)",17.1,> 20,
"CCCCCCOc1cc2ccccc2cc1C(=O)N[C@H]1C[C@@H](O)[C@@H](O)NC(=O)[C@@H]2[C@@H](O)[C@@H](C)CN2C(=O)[C@H]([C@@H](C)O)NC(=O)[C@H]([C@H](O)[C@@H](O)c2ccc(O)cc2)NC(=O)[C@@H]2C[C@@H](O)CN2C(=O)[C@H]([C@@H](C)O)NC1=O (X30-[Orn(4R-OH,5R-OH)]T[Hyp][hTyr(3S-OH,4S-OH)]T[Pro(3S-OH,4S-Me)]; lactam 1-C)",19.4,20,
"CCCCOc1ccc(-c2ccc(C(=O)N[C@H]3C[C@@H](O)[C@@H](O)NC(=O)[C@@H]4[C@@H](O)[C@@H](C)CN4C(=O)[C@H]([C@@H](C)O)NC(=O)[C@H]([C@H](O)[C@@H](O)c4ccc(O)cc4)NC(=O)[C@@H]4C[C@@H](O)CN4C(=O)[C@H]([C@@H](C)O)NC3=O)cc2)cc1 (X21-[Orn(4R-OH,5R-OH)]T[Hyp][hTyr(3S-OH,4S-OH)]T[Pro(3S-OH,4S-Me)]; lactam 1-C)",71.4,0.078,0.8
"CCCCCCCCCCCCC(Oc1ccc(-c2ccccc2)cc1)C(=O)N[C@H]1C[C@@H](O)[C@@H](O)NC(=O)[C@@H]2[C@@H](O)[C@@H](C)CN2C(=O)[C@H]([C@@H](C)O)NC(=O)[C@H]([C@H](O)[C@@H](O)c2ccc(O)cc2)NC(=O)[C@@H]2C[C@@H](O)CN2C(=O)[C@H]([C@@H](C)O)NC1=O (stereo partly drawn) (X25-[Orn(4R-OH,5R-OH)]T[Hyp][hTyr(3S-OH,4S-OH)]T[Pro(3S-OH,4S-Me)]; lactam 1-C)",83,0.312,
"C[C@@H](O)[C@@H]1NC(=O)[C@H]([C@H](O)[C@@H](O)c2ccc(O)cc2)NC(=O)[C@@H]2C[C@@H](O)CN2C(=O)[C@H]([C@@H](C)O)NC(=O)[C@@H](NC(=O)CCCCCCCCCCOc2ccc(-c3ccccc3)cc2)C[C@@H](O)[C@@H](O)NC(=O)[C@@H]2[C@@H](O)[C@@H](C)CN2C1=O (X13-[Orn(4R-OH,5R-OH)]T[Hyp][hTyr(3S-OH,4S-OH)]T[Pro(3S-OH,4S-Me)]; lactam 1-C)",80.2,0.02,7.4
"CCCCCCCCCCOc1cc2ccccc2cc1C(=O)N[C@H]1C[C@@H](O)[C@@H](O)NC(=O)[C@@H]2[C@@H](O)[C@@H](C)CN2C(=O)[C@H]([C@@H](C)O)NC(=O)[C@H]([C@H](O)[C@@H](O)c2ccc(O)cc2)NC(=O)[C@@H]2C[C@@H](O)CN2C(=O)[C@H]([C@@H](C)O)NC1=O (X27-[Orn(4R-OH,5R-OH)]T[Hyp][hTyr(3S-OH,4S-OH)]T[Pro(3S-OH,4S-Me)]; lactam 1-C)",40.6,20,
"CCCCCCCCCCOCCOc1ccc(C(=O)N[C@H]2C[C@@H](O)[C@@H](O)NC(=O)[C@@H]3[C@@H](O)[C@@H](C)CN3C(=O)[C@H]([C@@H](C)O)NC(=O)[C@H]([C@H](O)[C@@H](O)c3ccc(O)cc3)NC(=O)[C@@H]3C[C@@H](O)CN3C(=O)[C@H]([C@@H](C)O)NC2=O)cc1 (X12-[Orn(4R-OH,5R-OH)]T[Hyp][hTyr(3S-OH,4S-OH)]T[Pro(3S-OH,4S-Me)]; lactam 1-C)",71.4,0.625,9.5
